Experiments:
Assay type in all cases: cell-based
[1] = molecular target: T1, Calcium release-activated calcium channel protein 1 (Homo sapiens, UniProt Q96D31); experiment: Inhibition of […] Orai1-medited store operated calcium entry in human MDA-MB-231 cells pretreated for 15 mins followed by BAPTA addition by PBX dye based FLIPR assay
Outline: (§1)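 MDA-MB-231 cells seeded 2×10^3/well and used 3 days later. Loaded 1 h at 37 °C with 2 µM PBX calcium dye, 5% signal enhancer and 500 µM probenecid in PSS, pH 7.3. Compound pretreated 15 min at room temperature. Then 500 µM BAPTA, 10 µM CPA, and 0.5 mM CaCl2 700 s after CPA. Read-out: peak 2 height as % inhibition vs DMSO. 95% CI, n = 4.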
Target sequence in this assay (Q96D31 whole entry): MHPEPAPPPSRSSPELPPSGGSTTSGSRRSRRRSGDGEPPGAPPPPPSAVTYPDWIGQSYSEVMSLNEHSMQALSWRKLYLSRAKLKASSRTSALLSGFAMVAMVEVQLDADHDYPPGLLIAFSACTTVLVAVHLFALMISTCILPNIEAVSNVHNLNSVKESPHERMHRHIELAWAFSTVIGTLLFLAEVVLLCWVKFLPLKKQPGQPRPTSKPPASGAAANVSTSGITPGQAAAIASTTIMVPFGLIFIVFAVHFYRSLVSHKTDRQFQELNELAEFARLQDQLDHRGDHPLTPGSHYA

[2] = tested on: MDA-MB-231; experiment: Inhibition of endoplasmic reticulum calcium channel in human MDA-MB-231 cells assessed as reduction in endoplasmic reticulum intracellular calcium release at 100 uM pretreated for 15 mins followed by SERCA inhibitor CPA addition measured after 700 secs by PBX dye based FLIPR assay relative to control
Outline: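 Same MDA-MB-231 PBX-dye FLIPR protocol: 15 min compound pretreatment at room temperature, then BAPTA (500 µM) and CPA (10 µM) to deplete ER stores. Peak 1 height after CPA addition (ER Ca2+ release) expressed as % inhibition relative to the DMSO control. Excitation 470–495 nm, emission 515–575 nm.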

[3] = molecular target: T1, Calcium release-activated calcium channel protein 1; experiment: Inhibition of […] Orai1-medited store operated calcium entry in human MDA-MB-231 cells at 100 uM pretreated for 15 mins followed by BAPTA addition by PBX dye based FLIPR assay relative to control; outline: as §1
Target sequence in this assay (Q96D31 whole entry, looked up): as the sequence (Q96D31 whole entry) above

| Compound | IC50 [1] [µM] | inhibition [2] [%] | inhibition [3] [%] |
| --- | --- | --- | --- |
| Cc1cccc(C2=NN(C(=O)Cc3ccccc3)C(O)(C(F)(F)F)C2)c1 (configuration not stated) | 36 | < 10 | – |
| O=C(Cc1ccccc1)N1N=C(c2cccc(C(F)(F)F)c2)CC1(O)C(F)(F)F (configuration not stated) | 29 | < 10 | – |
| Cc1ccccc1C1=NN(C(=O)c2ccccc2)C(O)(C(F)(F)F)C1 (configuration not stated) | – | < 10 | 20 |
| COc1ccc(CC(=O)N2N=C(c3cccc(C)c3)CC2(O)C(F)(F)F)cc1 (configuration not stated) | 33 | < 10 | – |
| Cc1ccc(CC(=O)N2N=C(c3cccc(C)c3)CC2(O)C(F)(F)F)cc1 (configuration not stated) | 42 | < 10 | – |
| Cc1cccc(C2=NN(C(=O)COc3ccccc3)C(O)(C(F)(F)F)C2)c1 (configuration not stated) | – | < 10 | < 10 |
| Cc1ccc(C2=NN(C(=O)Cc3ccccc3)C(O)(C(F)(F)F)C2)cc1 (configuration not stated) | – | < 10 | < 10 |
| O=C(Cc1ccccc1)N1N=C(c2ccc(Cl)cc2Cl)CC1(O)C(F)(F)F (configuration not stated) | 58 | < 10 | 60 |
| Cc1cccc(C2(O)CC(C(F)(F)F)=NN2C(=O)c2ccccc2)c1 (configuration not stated) | – | < 10 | < 10 |
| O=C(Cc1ccccc1)N1N=C(c2cccc(OCCN3CCOCC3)c2)CC1(O)C(F)(F)F (configuration not stated) | – | 50 | 50 |
| O=C(Cc1ccccc1)N1N=C(c2cccc(OC(F)(F)F)c2)CC1(O)C(F)(F)F (configuration not stated) | – | < 10 | 50 |
| Cc1ccc(CC(=O)N2N=C(c3ccccc3C)CC2(O)C(F)(F)F)cc1 (configuration not stated) | 55 | < 10 | – |
| COc1ccccc1C1=NN(C(=O)Cc2ccccc2)C(O)(C(F)(F)F)C1 (configuration not stated) | – | < 10 | 25 |
| O=C(Cc1ccccc1)N1N=C(c2ccc([N+](=O)[O-])cc2)CC1(O)C(F)(F)F (configuration not stated) | – | < 10 | < 10 |
| Cc1cccc(C2=NN(C(=O)c3ccccc3)C(O)(C(F)(F)F)C2)c1 (configuration not stated) | – | < 10 | 30 |
| O=C(Cc1ccccc1)N1N=C(c2cccc(Br)c2)CC1(O)C(F)(F)F (configuration not stated) | 47 | < 10 | – |
| Cc1ccccc1C1=NN(C(=O)Cc2ccccc2Cl)C(O)(C(F)(F)F)C1 (configuration not stated) | 40 | < 10 | – |
| O=C(Cc1ccccc1)N1N=C(C(F)(F)F)CC1(O)c1ccccc1[N+](=O)[O-] (configuration not stated) | – | 20 | 30 |
| Cc1cccc(CC(=O)N2N=C(c3ccccc3C)CC2(O)C(F)(F)F)c1 (configuration not stated) | 42 | < 10 | – |
| Cc1ccccc1C1=NN(C(=O)Cc2cccc(Cl)c2)C(O)(C(F)(F)F)C1 (configuration not stated) | 79 | < 10 | – |

| Compound | IC50 [1] [µM] | inhibition [2] [%] | inhibition [3] [%] |
| --- | --- | --- | --- |
| O=C(Cc1ccccc1)N1N=C(c2cccnc2)CC1(O)C(F)(F)F (configuration not stated) | – | < 10 | < 10 |
| O=C(Cc1ccccc1)N1N=C(c2ccc(Cl)cc2)CC1(O)C(F)(F)F (configuration not stated) | – | < 10 | < 10 |
| Cc1ccccc1C1(O)CC(C(F)(F)F)=NN1C(=O)CC1CCCCC1 (configuration not stated) | – | < 10 | 20 |
| N#Cc1ccc(C2=NN(C(=O)Cc3ccccc3)C(O)(C(F)(F)F)C2)cc1 (configuration not stated) | – | < 10 | < 10 |
| O=C(Cc1ccccc1)N1N=C(c2ccc(F)cc2)CC1(O)C(F)(F)F (configuration not stated) | – | < 10 | < 10 |
| O=C(Cc1ccccc1)N1N=C(c2cc(Cl)ccc2Cl)CC1(O)C(F)(F)F (configuration not stated) | 54 | < 10 | 60 |
| O=C(Cc1ccccc1)N1N=C(c2ccccc2[N+](=O)[O-])CC1(O)C(F)(F)F (configuration not stated) | – | < 10 | 40 |
| COc1ccccc1CC(=O)N1N=C(c2ccccc2C)CC1(O)C(F)(F)F (configuration not stated) | – | < 10 | 60 |
| Cc1cccc(C2=NN(C(=O)Cc3ccccc3C)C(O)(C(F)(F)F)C2)c1 (configuration not stated) | – | < 10 | < 10 |
| O=C(Cc1ccccc1)N1N=C(c2cccc(Cl)c2)CC1(O)C(F)(F)F (configuration not stated) | 48 | < 10 | – |
| O=C(Cc1ccccc1)N1N=C(c2ccccc2Br)CC1(O)C(F)(F)F (configuration not stated) | 30 | < 10 | – |
| O=C(Cc1ccccc1)N1N=C(c2ccc3c(c2)CCCC3)CC1(O)C(F)(F)F (configuration not stated) | 89 | < 10 | 50 |
| COc1ccccc1CC(=O)N1N=C(c2cccc(C)c2)CC1(O)C(F)(F)F (configuration not stated) | – | < 10 | 50 |
| O=C(Cc1ccccc1)N1N=C(c2ccccc2OC(F)(F)F)CC1(O)C(F)(F)F (configuration not stated) | – | < 10 | < 10 |
| Cc1ccccc1CC(=O)N1N=C(c2ccccc2C)CC1(O)C(F)(F)F (configuration not stated) | – | < 10 | 20 |
| CC(=O)Nc1ccc(C2=NN(C(=O)Cc3ccccc3)C(O)(C(F)(F)F)C2)cc1 (configuration not stated) | – | < 10 | < 10 |
| Cc1cccc(C2=NN(C(=O)CC3CCCCC3)C(O)(C(F)(F)F)C2)c1 (configuration not stated) | – | < 10 | < 10 |
| O=C(Cc1ccccc1)N1N=C(c2ccc(Br)cc2)CC1(O)C(F)(F)F (configuration not stated) | – | < 10 | < 10 |
| O=C(Cc1ccccc1)N1N=C(c2ccc(OC(F)(F)F)cc2)CC1(O)C(F)(F)F (configuration not stated) | – | < 10 | < 10 |
| COc1cccc(OC)c1C1=NN(C(=O)Cc2ccccc2)C(O)(C(F)(F)F)C1 (configuration not stated) | – | < 10 | < 10 |

| Compound | IC50 [1] [µM] | inhibition [2] [%] | inhibition [3] [%] |
| --- | --- | --- | --- |
| COc1ccc(CC(=O)N2N=C(c3ccccc3C)CC2(O)C(F)(F)F)cc1 (configuration not stated) | – | < 10 | 30 |
| O=C(Cc1ccccc1)N1N=C(c2ccccc2)CC1(O)C(F)(F)F (configuration not stated) | – | < 10 | < 10 |
| Cc1cccc(C2=NN(C(=O)Cc3ccc(Cl)cc3)C(O)(C(F)(F)F)C2)c1 (configuration not stated) | 60 | < 10 | – |
| Cc1cccc(C2=NN(C(=O)Cc3cccc(Cl)c3)C(O)(C(F)(F)F)C2)c1 (configuration not stated) | 75 | < 10 | – |
| Cc1cccc(CC(=O)N2N=C(c3cccc(C)c3)CC2(O)C(F)(F)F)c1 (configuration not stated) | 45 | < 10 | – |
| N#Cc1cccc(C2=NN(C(=O)Cc3ccccc3)C(O)(C(F)(F)F)C2)c1 (configuration not stated) | – | < 10 | < 10 |
| O=C(Cc1ccccc1)N1N=C(c2cccc(F)c2F)CC1(O)C(F)(F)F (configuration not stated) | 55 | < 10 | 80 |
| O=C(Cc1ccccc1)N1N=C(c2ccccn2)CC1(O)C(F)(F)F (configuration not stated) | – | < 10 | 20 |
| Cc1ccccc1C1=NN(C(=O)CC2CCCCC2)C(O)(C(F)(F)F)C1 (configuration not stated) | – | < 10 | < 10 |
| O=C(Cc1ccccc1)N1N=C(c2cccc([N+](=O)[O-])c2)CC1(O)C(F)(F)F (configuration not stated) | 89 | < 10 | – |
| Cc1ccccc1C1=NN(C(=O)COc2ccccc2)C(O)(C(F)(F)F)C1 (configuration not stated) | 105 | < 20 | – |
| COc1cccc(CC(=O)N2N=C(c3ccccc3C)CC2(O)C(F)(F)F)c1 (configuration not stated) | – | < 10 | 60 |
| O=C(Cc1ccccc1)N1N=C(c2ccccc2Cl)CC1(O)C(F)(F)F (configuration not stated) | 33 | 50 | – |
| COc1cccc(CC(=O)N2N=C(c3cccc(C)c3)CC2(O)C(F)(F)F)c1 (configuration not stated) | 32 | < 10 | – |
| COc1ccc(C2=NN(C(=O)Cc3ccccc3)C(O)(C(F)(F)F)C2)cc1 (configuration not stated) | – | < 10 | < 10 |
| O=C(Cc1ccccc1)N1N=C(c2ccccc2F)CC1(O)C(F)(F)F (configuration not stated) | – | < 10 | 30 |
| Cc1cccc(C2=NN(C(=O)Cc3ccccc3Cl)C(O)(C(F)(F)F)C2)c1 (configuration not stated) | 42 | < 10 | – |
| O=C(Cc1ccccc1)N1N=C(c2c(F)cccc2F)CC1(O)C(F)(F)F (configuration not stated) | – | < 10 | < 10 |
| Cc1ccccc1C1=NN(C(=O)Cc2ccc(Cl)cc2)C(O)(C(F)(F)F)C1 (configuration not stated) | 47 | < 10 | – |
